DENV2 CPE: inhibitors of DENV2 cytopathic effect; DENV2-infected cells, cytopathic effect rescue, plate reader; CPE inhibition, % at 9.99 µM; 350,000 tested, 1.7% active; in the data active = CPE inhibition above about 20%, passing the limit was not always enough; inconclusive = no clear call, values can overlap the other calls; tested in BHK-21 cells
C2C12 statin: protects C2C12 myotubes from simvastatin toxicity; rescue of ATP level, % at 7.49 µM; ATP luminescence, 48 h; scaled: DMSO 0, geranylgeraniol control 100; 330,000 tested, 0.78% active; AID 602340;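 active = mean ATP rescue above about 67%, or every replicate alone reaching that limit, limit read from the data, passing the limit was not always enough; inconclusive = no clear call, values can overlap the other calls; inactive = mean under the limit and some replicate under it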;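 also: myotubes were challenged with 10 µM simvastatin during compound exposure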
Xi reactivation: X-chromosome reactivation activator; XiGFP mouse fibroblasts, % GFP-positive cells imaging, 3 d; cells co-treated with 5-aza-dC sensitizer; scaled so ellipticine positive control = 100%; activation, % at 7.58 µM; 360,000 tested, 0.055% active;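 active = mean normalized replicate activation at least 10% and every replicate at or above 10%; inconclusive = only one of the two criteria met; inactive = mean below 10% and not all replicates reach 10%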
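System: 68-5-11 XiGFP fibroblast line; Timing: 3 days compound exposure; Compound dosing: one concentration, pinned; Benchmarks: positive control ellipticine, 6 µM final; Buffer or medium: DMEM containing 5-aza-dC.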
Cneo AK release: causes C. neoformans cell lysis; 360,000 tested, 0.2% active; AID 651654; lysis activity, % at 15 µM; adenylate kinase release luminescence, 4 h; normalised: neutral wells 0, clomiphene wells 100;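 active = mean lysis activity across replicates of at least 80%, whatever share of replicates individually reach that level; inactive = mean lysis activity below 80%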
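Material – log-phase Cryptococcus neoformans yeast cells · Input – 5 × 10^6 yeast cells/mL · Medium – fresh YPD growth medium · Doses – single compound concentration per well · Timing – static 4 h at 37 °C with compound, 1 h detection · Detection – adenylate kinase release luminescence · Read-out – signal increase indicating cell lysis · Control set – Clomiphene as positive lysis control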
Of the large screens only hits and unclear results are named; the others gave an inactive call. Compounds with a hit are over-represented: about 2.1% of the library has one in this group of screens.

O=C(c1ccc(F)cc1)N1CC(=O)N2[C@@H](CO)[C@H](c3ccc(C#CC4CC4)cc3)[C@@H]2C1	DENV2 CPE 41 (no result: C2C12 statin, Cneo AK release)
CCC(=O)N1[C@H](CO)[C@H](c2ccccc2)C12CN(C(=O)Nc1ccccc1F)C2	DENV2 CPE 27.1 (no result: C2C12 statin, Cneo AK release)
Cc1ccc(S(=O)(=O)N[C@H]2CC[C@@H](CCn3cc(C4(O)CCCC4)nn3)O[C@@H]2CO)cc1	none
C[C@@H]1CN([C@@H](C)CO)C(=O)c2cccc(NC(=O)c3nc4ccccc4s3)c2O[C@@H]1CN(C)CC1CCCCC1	none
O=C(NCCN1CCC(n2c(=O)[nH]c3ccccc32)CC1)c1ccccc1	DENV2 CPE 20 (no result: C2C12 statin, Cneo AK release)
CSc1nsc(SCC(=O)NC2CCCCC2)n1	C2C12 statin 68.9 (no result: DENV2 CPE, Xi reactivation)
CC1Cc2ccccc2N1C(=O)C1CCN(S(=O)(=O)Cc2ccccc2)CC1 (stereo not given)	C2C12 statin 103 (no result: DENV2 CPE, Xi reactivation)
CCCNC(=O)C[C@@H]1C[C@H]2c3cc(NC(=O)COC)ccc3O[C@H]2[C@H](CO)O1	none
Cc1ccc(-n2c(C)cc(C)c(C#N)c2=O)cc1C	none (no result: C2C12 statin, Cneo AK release)
COc1ccc(CN(C)C[C@H]2OCCCC[C@H](C)Oc3ccc(NS(=O)(=O)c4ccc(F)cc4)cc3C(=O)N([C@H](C)CO)C[C@H]2C)cc1	DENV2 CPE 33 (no result: C2C12 statin)
C[C@H](CO)N1C[C@H](C)[C@H](CN(C)C(=O)CC2CC2)Oc2ncc(C#CC3CC3)cc2C1=O	none
Cc1ncc[nH]1	DENV2 CPE 57 (no result: Xi reactivation)
C[C@@H]1CCCCO[C@H](CN(C)Cc2ccncc2)[C@H](C)CN([C@@H](C)CO)C(=O)c2cc(NC(=O)Nc3ccccc3)ccc2O1	none (no result: C2C12 statin)
N#C[C@H]1[C@H](c2ccc(-c3ccccc3F)cc2)[C@@H](CO)N1C(=O)C1CC1	DENV2 CPE 30
COCCNC(=O)C1(C)CCCN(C(=O)c2ccc(C(F)(F)F)cc2)C1 (stereo not given)	DENV2 CPE 50.1
CCC(=O)N1[C@H](CO)[C@@H](c2ccccc2)C12CN(C(=O)CN1CCOCC1)C2	none (no result: DENV2 CPE, C2C12 statin, Cneo AK release)
COc1ccc(C#Cc2ccc([C@H]3[C@H]4CN(C(=O)c5ccncc5)CCCCN4[C@H]3CO)cc2)cc1	C2C12 statin 98
Cc1ccc(SCCNC(=S)Nc2ccc(C)c(C)c2)cc1	none (no result: DENV2 CPE, Xi reactivation)
Cc1ccc(-n2nnnc2CNC(=O)c2ccc([N+](=O)[O-])o2)cc1C	C2C12 statin 80.3 (no result: Cneo AK release)
CSc1ccccc1C(=O)NCC(c1ccco1)N1CCCCC1 (stereo not given)	none (no result: C2C12 statin, Cneo AK release)
N#C[C@H]1[C@@H](c2ccccc2-c2ccccc2F)[C@H](CO)N1C(=O)C1CCOCC1	none (no result: C2C12 statin, Cneo AK release)
COc1ccc(-c2sc(Nc3ccccc3)n[n+]2-c2ccc(F)cc2)cc1Br	DENV2 CPE inconclusive
C[C@@H]1CCCCO[C@@H](CN(C)C(=O)C2CCCCC2)[C@@H](C)CN([C@@H](C)CO)C(=O)c2cc(NC(=O)c3ccncc3)ccc2O1	none
CCCCOCCCNC(=O)C[C@@H]1C[C@@]2(C(=O)OCC)CCCC=C2N(CCc2ccc(OC)c(OC)c2)C1=O	DENV2 CPE 27.6 (no result: C2C12 statin, Cneo AK release)
CCCN1C[C@@H](C)[C@@H](OC)CN(C)C(=O)c2ccc(NC(=O)Nc3c(C)noc3C)cc2OC[C@@H]1C	none
C[C@H](CO)N1C[C@H](C)[C@@H](CN(C)S(=O)(=O)c2cn(C)cn2)OCCCC[C@H](C)Oc2ccc(NC(=O)Nc3ccc(C(F)(F)F)cc3)cc2C1=O	none
O=C(Cc1ccccc1)N[C@H]1C=C[C@@H](CC(=O)N2CCOCC2)O[C@@H]1CO	Cneo AK release 94.9
Cc1ccc(N(C)C)cc1	DENV2 CPE 22 (no result: C2C12 statin, Xi reactivation, Cneo AK release)
CS(=O)(=O)N1CC2(C1)[C@H](c1ccccc1)[C@H](CO)N2Cc1ccccc1	none (no result: C2C12 statin, Cneo AK release)
COCCOC(=O)c1c(C)oc2ccc(OCc3ccccc3)cc12	none (no result: C2C12 statin, Cneo AK release)
COc1ccccc1N1CCN(C(=O)C(=O)N/N=C/c2cccc(O)c2)CC1	C2C12 statin 96 (no result: DENV2 CPE, Xi reactivation)
O=C(c1cccnc1)N1CCC(Oc2ccc(C(=O)N3CCCC(O)C3)cc2)CC1 (stereo not given)	Cneo AK release 111
CN1c2ccc(-c3ccc(F)cc3)cc2[C@@H]2[C@@H](CCN2C(=O)C2CCOCC2)[C@H]1CO	none
CCCNC(=O)N1C[C@@H](O)COC[C@@H]2O[C@H](CC(=O)N3CCOCC3)CC[C@H]21	none
C[C@@H]1CN([C@H](C)CO)S(=O)(=O)c2ccc(C3=CCCC3)cc2O[C@@H]1CN(C)C(=O)C1CC1	none (no result: DENV2 CPE, Cneo AK release)
COc1cccc(NC(=O)CN(C)C(=O)CCCc2c[nH]c3ccccc23)c1	none
COc1ccc(S(=O)(=O)N(CC(C)C)CC(C)C)c2cccnc12	DENV2 CPE 57, C2C12 statin 154
C[C@@H]1CN([C@H](C)CO)C(=O)Cc2cc(NS(=O)(=O)c3ccc(Cl)cc3)ccc2O[C@H]1CN(C)Cc1ccc2c(c1)OCO2	C2C12 statin 84
C=C(C)Cn1c(=S)[nH]c2ccccc2c1=O	C2C12 statin 144 (no result: DENV2 CPE, Xi reactivation)
O=C(Cc1ccccn1)NCC[C@H]1CC[C@H](NS(=O)(=O)c2ccccc2)[C@H](CO)O1	none
CC(C)NC(=O)N(C)C[C@@H]1OCCCC[C@H](C)Oc2ccc(NC(=O)Nc3ccc(F)cc3)cc2C(=O)N([C@H](C)CO)C[C@@H]1C	none (no result: C2C12 statin)
COc1ccc2c3c([nH]c2c1)[C@@H](CO)N(C(=O)C1CCCC1)CC31CCN(S(C)(=O)=O)CC1	none (no result: C2C12 statin, Cneo AK release)
C[C@H]1CN([C@@H](C)CO)C(=O)c2cc(/C=C/c3ccccc3)cnc2O[C@H]1CN(C)S(C)(=O)=O	none
CC(=O)N(C)C[C@H]1Oc2ncc(-c3cccnc3)cc2C(=O)N([C@H](C)CO)C[C@H]1C	none
C[C@H]1CN([C@@H](C)CO)C(=O)c2cccc(NC(=O)C3CCOCC3)c2O[C@H]1CN(C)C(=O)Nc1ccc2c(c1)OCO2	DENV2 CPE 37
CCNC(=O)[C@H]1[C@H](CO)[C@H]2Cn3c(ccc(-c4ccccc4F)c3=O)[C@@H]1N2C(=O)CC	none
C[C@@H]1CN([C@H](C)CO)C(=O)Cc2cc(NC(=O)Cc3cn(C)c4ccccc34)ccc2O[C@@H]1CN(C)C(=O)Nc1cccc2ccccc12	DENV2 CPE 45
C[C@@H]1CN([C@@H](C)CO)C(=O)c2cc(NC(=O)CCC(F)(F)F)ccc2O[C@@H]1CN(C)C(=O)Nc1ccccc1	DENV2 CPE 26
Nc1ncnc2nc(SCc3ccccc3)[nH]c12	C2C12 statin 98.8 (no result: DENV2 CPE, Xi reactivation)
C[C@H]1CN([C@@H](C)CO)C(=O)c2cc(NC(=O)Nc3cccc4ccccc34)ccc2O[C@@H]1CN(C)C(=O)Nc1ccccc1	none
